From ChEMBL document CHEMBL1137826, “A new class of acyclic 2-alkyl-1,1,2-triaryl (Z)-olefins as selective cyclooxygenase-2 inhibitors” (J Med Chem, 2004)

Key:
Rattus norvegicus [1] = species: Rattus norvegicus; assay: animal or person; conditions: Abdomen, po, 0.5 h, read-out: Inhibition
[2] = molecular target: T1, Prostaglandin G/H synthase 1 (Ovis aries, UniProt P05979); assay: In vitro inhibition of ovine prostaglandin G/H synthase 1
T1 sequence (P05979 whole entry): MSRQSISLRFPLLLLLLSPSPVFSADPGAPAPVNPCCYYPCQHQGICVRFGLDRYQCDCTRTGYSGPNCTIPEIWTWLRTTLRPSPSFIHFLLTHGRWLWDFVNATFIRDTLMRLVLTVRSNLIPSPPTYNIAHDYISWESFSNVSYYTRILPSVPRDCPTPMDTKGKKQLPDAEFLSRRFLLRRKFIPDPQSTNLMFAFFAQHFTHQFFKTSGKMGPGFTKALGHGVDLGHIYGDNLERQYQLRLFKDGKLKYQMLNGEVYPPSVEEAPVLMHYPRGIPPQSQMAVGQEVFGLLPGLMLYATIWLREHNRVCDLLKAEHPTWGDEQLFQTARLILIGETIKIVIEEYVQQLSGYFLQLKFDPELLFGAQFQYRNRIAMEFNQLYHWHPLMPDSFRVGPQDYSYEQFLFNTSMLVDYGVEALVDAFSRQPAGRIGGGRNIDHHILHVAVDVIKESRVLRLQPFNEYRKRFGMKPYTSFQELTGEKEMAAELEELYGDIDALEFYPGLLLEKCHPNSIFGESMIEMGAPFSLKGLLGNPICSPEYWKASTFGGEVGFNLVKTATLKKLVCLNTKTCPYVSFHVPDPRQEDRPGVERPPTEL

Rattus norvegicus [3] = assay: Percent inhibition of 4% sodium chloride-induced abdominal constriction in rat after 30 min of 5 mg/kg oral dose of the compound; format: functional; conditions: Abdomen, 0.5 h
Outline: (§1)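 Test compound given to rats orally at 5 mg/kg before 4% NaCl-induced writhing (abdominal constriction).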

Rattus norvegicus [4] = assay: Percent inhibition of 4% sodium chloride-induced abdominal constriction in rat after 60 min of 5 mg/kg oral dose of the compound; format: functional; conditions: Abdomen, 1 h
Outline: as §1

[5] = molecular target: T2, Prostaglandin G/H synthase 2 (Rattus norvegicus) (UniProt P35355)
T2 sequence (whole entry): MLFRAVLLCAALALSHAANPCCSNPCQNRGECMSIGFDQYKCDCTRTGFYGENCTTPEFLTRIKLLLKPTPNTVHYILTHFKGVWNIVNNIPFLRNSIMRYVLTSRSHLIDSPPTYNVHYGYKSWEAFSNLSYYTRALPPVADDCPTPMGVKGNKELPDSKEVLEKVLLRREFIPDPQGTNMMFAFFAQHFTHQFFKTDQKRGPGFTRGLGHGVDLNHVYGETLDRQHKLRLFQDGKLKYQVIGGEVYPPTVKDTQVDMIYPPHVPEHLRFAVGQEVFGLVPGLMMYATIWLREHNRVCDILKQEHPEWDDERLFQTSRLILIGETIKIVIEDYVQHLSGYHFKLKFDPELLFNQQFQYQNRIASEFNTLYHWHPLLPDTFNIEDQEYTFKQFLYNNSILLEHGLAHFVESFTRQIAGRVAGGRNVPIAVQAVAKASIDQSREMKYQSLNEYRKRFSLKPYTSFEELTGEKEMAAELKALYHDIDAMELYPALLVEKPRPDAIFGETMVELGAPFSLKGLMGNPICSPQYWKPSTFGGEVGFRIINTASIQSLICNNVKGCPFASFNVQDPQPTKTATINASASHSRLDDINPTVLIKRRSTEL

| IC50 [2] [µM] | ID50 [5] [mg/kg] | Compound | inhibition in vivo at 50 mg/kg (Rattus norvegicus [1]) [%] | inhibition in vivo at 5 mg/kg (Rattus norvegicus [3]) [%] | inhibition in vivo at 5 mg/kg (Rattus norvegicus [4]) [%] |
| --- | --- | --- | --- | --- | --- |
| > 100 |  | CCC/C(=C(\c1ccccc1)c1ccc(S(C)(=O)=O)cc1)c1ccccc1 |  |  |  |
| > 100 | 1.1 | CCCCCC/C(=C(\c1ccccc1)c1ccc(S(C)(=O)=O)cc1)c1ccccc1 |  | 33.3 | 35.4 |
| > 100 |  | CCCCCCCC/C(=C(\c1ccccc1)c1ccc(S(C)(=O)=O)cc1)c1ccccc1 |  |  |  |
| > 100 | 1.9 | CC/C(=C(\c1ccccc1)c1ccc(S(C)(=O)=O)cc1)c1ccccc1 |  | 38.8 | 50 |

More lines, now with the values behind:

| Compound | IC50 [2] [µM] | ID50 [5] [mg/kg] | inhibition in vivo at 50 mg/kg (Rattus norvegicus [1]) [%] | inhibition in vivo at 5 mg/kg (Rattus norvegicus [3]) [%] | inhibition in vivo at 5 mg/kg (Rattus norvegicus [4]) [%] |
| --- | --- | --- | --- | --- | --- |
| Cc1ccc(-c2cc(C(F)(F)F)nn2-c2ccc(S(N)(=O)=O)cc2)cc1 [CELECOXIB] |  |  | 69.3 |  |  |
| CC/C(=C(\c1ccccc1)c1ccc(S(C)(=O)=O)cc1)c1ccc(OC(C)=O)cc1 | 0.25 | 1.3 |  | 60 | 57.5 |
| CCCC/C(=C(\c1ccccc1)c1ccc(S(C)(=O)=O)cc1)c1ccccc1 | 30 |  |  |  |  |
| CCCC/C(=C(\c1ccccc1)c1ccc(S(C)(=O)=O)cc1)c1ccc(OC(C)=O)cc1 | > 100 |  |  |  |  |
